We go through 52 molecules from ChEMBL document CHEMBL1828580, “Tertiary amides with a five-membered heteroaromatic ring as new probes for the translocator protein” (Eur J Med Chem, 2011).

Molecules are shown by their SMILES. Calls of active or inactive are those of the source. The calls are words filed in the database; no cut-off is given here.

For one test, the target named is Translocator protein (Rattus norvegicus, UniProt P16257). The test is described as follows: Displacement of [3H]PK11195 from TSPO receptor in rat kidney membranes. It is filed as cell membranes, Membrane.
Translocator protein, sequence (P16257 whole entry, looked up): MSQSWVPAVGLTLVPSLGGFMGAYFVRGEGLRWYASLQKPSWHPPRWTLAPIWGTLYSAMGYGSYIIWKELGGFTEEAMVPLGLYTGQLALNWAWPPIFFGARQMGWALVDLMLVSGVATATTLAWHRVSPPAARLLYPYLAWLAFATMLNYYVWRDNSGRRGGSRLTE
The species entered for a further test is Rattus norvegicus. The test is described as follows: Displacement of [3H]Ro15-1788 from CBR in rat cerebral cortex at 10 uM. The format is tissue-based. Put shortly: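 Rat cerebral cortex membranes were washed free of endogenous GABA, then incubated with 0.4 nM [3H]Ro15-1788 for 90 min at 0 °C in 50 mM Tris-citrate pH 7.4. Compound was present at 10 μM and the result given as % inhibition of binding.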

Test [1] can be described thus: Antiproliferative activity against human U87MG cells assessed as cell viability at 1000 times Ki after 24 hrs by MTS assay relative to untreated control. The format is functional, U-87MG ATCC. In a few lines:
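U87MG cells grown in RPMI with 10% FBS, glutamine, antibiotics and non-essential amino acids at 37 °C. […] MTS colorimetric read-out, expressed as % of DMSO-treated control (100%). Triplicate wells, 3 experiments, mean ± SEM.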
In general terms: Tetrazolium dyes change colour on reduction, which living cells bring about.

The test system of test [2] is U-87MG ATCC. The test is described as follows: Antiproliferative activity against human U87MG cells assessed as reduction in cell viability at 30 times Ki after 24 hrs by trypan blue exclusion assay.
Test [3] has as its system U-87MG ATCC. The test is described as follows: Antiproliferative activity against human U87MG cells assessed as reduction in cell viability at 30 times Ki after 72 hrs by trypan blue exclusion assay.
Test [4] concerns U-87MG ATCC. In words: Antiproliferative activity against human U87MG cells assessed as reduction in cell viability at 30 times Ki after 48 hrs by trypan blue exclusion assay.
Test [5] has as its system U-87 MG. In words: Induction of mitochondrial membrane depolarization in human U87MG cells assessed as increase in JC-1 monomer formation at 30 times Ki after 12 to 48 hrs by flow cytometric analysis. The following applies: U-87MG ATCC. The format is functional, cell-based. In a few lines:
(§1)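 U87MG cells were exposed to compound at 30 times Ki, or to DMSO control, for 12, 24 or 48 h, with CCCP as positive control in each experiment. Collected cells were stained with JC-1 for 30 min at room temperature in the dark, then analysed by flow cytometry: aggregates in FL2, monomers in FL1, gated on forward/side scatter. Read-out was % of cells in the lower-right (depolarized) quadrant; three independent experiments.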
(In flow cytometry, cells or beads pass a laser one at a time.)

In test [6] the test system is U-87 MG. In words: Induction of mitochondrial membrane depolarization in human U87MG cells assessed as change in membrane potential at 30 times Ki after 48 hrs by flow cytometric analysis. It is filed as functional, U-87MG ATCC. In a few lines: as §1
Test [7] deals with U-87MG ATCC. In words: Antiproliferative activity against human U87MG cells assessed as reduction in cell viability at 150 times Ki after 24 hrs by trypan blue exclusion assay.

Turning to `CCCCN(CCCC)C(=O)Cc1coc(-c2ccc(Cl)cc2)n1`, the inhibitory constant (Ki) (as a rule, the equilibrium dissociation constant of an inhibitor or competing ligand from its target) on Translocator protein amounted to 177 nM. That is a sub-micromolar value.

The molecule `CCCCCN(CCCCC)C(=O)Cc1nc(-c2ccc(Cl)cc2)no1` showed a Ki on Translocator protein of 152 nM.

`CCCN(CCC)C(=O)Cc1nc(-c2ccc(Cl)cc2)no1`: the Ki at Translocator protein was 3400 nM.

As for `CCCCCN(CCCCC)C(=O)Cc1nc(-c2ccccc2)no1`, at Translocator protein, the Ki is 133 nM.

For `CCCCCCN(CCCCCC)C(=O)c1coc(-c2ccccc2)n1`, the affinity at Translocator protein, expressed as Ki, was 4600 nM.

Molecule `CCN(CC)C(=O)c1coc(-c2ccccc2)n1` came in with an inhibition constant (Ki) at Translocator protein above 10000 nM.

In turn, `CCCCN(CCCC)C(=O)c1nc(-c2ccccc2)no1` yielded a Ki on Translocator protein of 772 nM. This lies in the sub-micromolar range.

In the case of `CCCCN(CCCC)C(=O)c1cc(-c2ccccc2)on1`, the affinity at Translocator protein, expressed as Ki, was 620 nM.

Molecule `CCCCN(CCCC)C(=O)Cc1coc(-c2ccc(C)cc2)n1` returned a Ki on Translocator protein of 487 nM.

`CCCN(CCC)C(=O)c1cc(-c2ccccc2)on1`: on Translocator protein, the Ki was above 10000 nM.

The molecule `CCCCCCN(CCCCCC)C(=O)c1cc(-c2ccc(Cl)cc2)on1` returned a Ki on Translocator protein above 10000 nM.

`CCCCN(CCCC)C(=O)Cc1coc(-c2ccccc2)n1`: in the test listed under Rattus norvegicus, the inhibition (commonly the drop in the measured response relative to a control, in per cent) is below 25%. In addition, the inhibition constant Ki at Translocator protein was found to be 346 nM.

Turning to `CCCN(CCC)C(=O)Cc1nc(-c2ccccc2)no1`, at Translocator protein, the Ki worked out at 4340 nM.

At Translocator protein, `CCCCCCN(CCCCCC)C(=O)Cc1coc(-c2ccc(F)cc2)n1` gave a Ki of 157 nM.

As for `CCCCCCN(CCCCCC)C(=O)Cc1coc(-c2ccccc2)n1`, the inhibition in the test listed under Rattus norvegicus is below 25%. Moreover, the Ki on Translocator protein stood at 151 nM.

`CCCCCCN(CCCCCC)C(=O)Cc1nc(-c2ccc(Cl)cc2)no1`: the Ki at Translocator protein was 3200 nM.

In the case of `CCCCCN(CCCCC)C(=O)c1coc(-c2ccccc2)n1`, the Ki on Translocator protein is 613 nM. This Ki lies about 5.2-fold lower than the previous one.

Consider `CCCCCN(CCCCC)C(=O)Cc1coc(-c2ccc(Cl)cc2)n1`, for which the Activity in [1] turned out to be 72.6%. At Translocator protein, this molecule displayed a Ki of 45 nM.

For the molecule `CCCCN(CCCC)C(=O)C(=O)c1c(-c2ccc(Cl)cc2)[nH]c2ccc(Cl)cc12`, the Activity in [1] was 76%.

For the molecule `CCCCCN(CCCCC)C(=O)Cc1cc(-c2ccccc2)no1`, at Translocator protein, the Ki is 257 nM. This counts as sub-micromolar.

`CCCCN(CCCC)C(=O)c1cc(-c2ccccc2)no1`: on Translocator protein, the Ki was 651 nM.

Turning to `CCCCCN(CCCCC)C(=O)c1cc(-c2ccccc2)no1`, the Ki at Translocator protein turned out to be 379 nM.

Molecule `CCCCN(CCCC)C(=O)Cc1nc(-c2ccc(Cl)cc2)no1` returned a Ki at Translocator protein of 267 nM.

Regarding `CCCN(CCC)C(=O)Cc1coc(-c2ccc(C)cc2)n1`, at Translocator protein, the Ki came to 2200 nM.

Molecule `CCCCCCN(CCCCCC)C(=O)c1cc(-c2ccccc2)on1` showed a Ki on Translocator protein of 5800 nM.

`CCCN(CCC)C(=O)c1coc(-c2ccccc2)n1` came in with a Ki on Translocator protein above 10000 nM.

Take `CCCCCCN(CCCCCC)C(=O)Cc1coc(-c2ccc(Cl)cc2)n1`: the Ki on Translocator protein was determined as 704 nM.

For `CCCN(CCC)C(=O)Cc1coc(-c2ccc(F)cc2)n1`, the Ki on Translocator protein came to 1630 nM. Compared with the last molecule, the Ki is about 2.3-fold higher.

For the molecule `CCCCN(C)C(=O)c1coc(-c2ccccc2)n1`, the Ki on Translocator protein is above 10000 nM.

For `CCCCCN(CCCCC)C(=O)Cc1cc(-c2ccccc2)on1`, the Activity in test [1] stood at 24.8%. For the same molecule, the Ki on Translocator protein came out at 51 nM.

In the case of `CCCCCCN(CCCCCC)C(=O)c1cc(-c2ccc(C)cc2)no1`, the Ki at Translocator protein stood at 2700 nM.

In turn, `CCCCN(CCCC)C(=O)c1coc(-c2ccccc2)n1` gave a Ki at Translocator protein of 3460 nM. This Ki and that of the molecule before are within 1.5-fold of each other.

In the case of `CCCCCN(CCCCC)C(=O)c1cc(-c2ccccc2)on1`, the Ki at Translocator protein worked out at 382 nM.

Regarding `CCCN(CCC)C(=O)c1cc(-c2ccccc2)no1`, the Ki on Translocator protein was above 10000 nM.

In turn, `CCCCCN(CCCCC)C(=O)c1nc(-c2ccccc2)no1` came in with a Ki on Translocator protein of 914 nM.

Turning to `CCCCCCN(CCCCCC)C(=O)c1nc(-c2ccccc2)no1`, at Translocator protein, the Ki was 4190 nM.

Consider `CCCN(CCC)C(=O)c1cc(-c2ccc(Cl)cc2)on1`, for which the Ki at Translocator protein is above 10000 nM.

On to `CCCN(CCC)C(=O)c1nc(-c2ccccc2)no1`, for which the Ki at Translocator protein is above 10000 nM.

`CCCCN(CCCC)C(=O)Cc1coc(-c2ccc(F)cc2)n1` came in with a Ki at Translocator protein of 88 nM. This counts as double-digit nanomolar.

On Translocator protein, `CCN(Cc1ccccc1)C(=O)c1nc(-c2ccccc2)no1` returned an inhibitory constant (Ki) of 4870 nM. This Ki lies about 55-fold higher than the previous one.

In turn, `CCCCCCN(CCCCCC)C(=O)c1cc(-c2ccccc2)no1` yielded a Ki on Translocator protein of 7000 nM.

`CCCN(CCC)C(=O)Cc1coc(-c2ccc(Cl)cc2)n1` came in with a Ki on Translocator protein of 942 nM. Compared with the last molecule, the Ki is about 7.4-fold lower.

In the case of `CCN(Cc1ccccc1)C(=O)c1coc(-c2ccccc2)n1`, on Translocator protein, the Ki was determined as 5490 nM.

Consider `CCCCCN(CCCCC)C(=O)Cc1coc(-c2ccc(C)cc2)n1`, for which the Activity in test [1] is given as 5.3%. The Ki at Translocator protein worked out at 68 nM.

On Translocator protein, `CCN(CC)C(=O)c1nc(-c2ccccc2)no1` gave a Ki above 10000 nM.

As for `CCCCCN(CCCCC)C(=O)Cc1coc(-c2ccccc2)n1`, the outcome with U-87MG ATCC [2], in the test on U-87MG ATCC [3], in the test with U-87MG ATCC [4], with U-87 MG [5] and in the test with U-87MG ATCC [7] was Active. Moreover, the Activity in test [1] worked out at 9.3%; in the test with U-87 MG [6] it was 24%. Besides, in the test filed under Rattus norvegicus, the inhibition was below 25%. In addition, the affinity on Translocator protein corresponds to a Ki of 32 nM.

Regarding `CCCCCCN(CCCCCC)C(=O)Cc1nc(-c2ccccc2)no1`, at Translocator protein, the affinity, expressed as Ki, was 1100 nM.

`CCCCN(CCCC)C(=O)Cc1nc(-c2ccccc2)no1` returned a Ki on Translocator protein of 489 nM.

Molecule `CCCN(CCC)C(=O)Cc1coc(-c2ccccc2)n1` gave an inhibition in the test listed under Rattus norvegicus below 25%. At Translocator protein, this molecule returned a Ki of 1700 nM.

On Translocator protein, `CCCCCCN(CCCCCC)C(=O)Cc1coc(-c2ccc(C)cc2)n1` came in with a Ki of 877 nM.

Regarding `CCCCCN(CCCCC)C(=O)Cc1coc(-c2ccc(F)cc2)n1`, the Activity in test [1] amounted to 98%. Further, the Ki at Translocator protein is 11 nM.

On to `CCCCN(C)C(=O)c1nc(-c2ccccc2)no1`, for which, at Translocator protein, the Ki is above 10000 nM.
